Screens deposited in PubChem BioAssay by several laboratories.
UBC13 polyUb: UBC13 polyubiquitin chain formation inhibitors, primary screen, biochemical, TR-FRET, uHTS | Ubiquitin-conjugating enzyme E2 N (Homo sapiens), P61088 | inhibition, % at 20 µM | hit rate 0.47% among 330,000; in the data active = inhibition above about 45%, passing the limit was not always enough
Target sequence (P61088 whole entry, looked up): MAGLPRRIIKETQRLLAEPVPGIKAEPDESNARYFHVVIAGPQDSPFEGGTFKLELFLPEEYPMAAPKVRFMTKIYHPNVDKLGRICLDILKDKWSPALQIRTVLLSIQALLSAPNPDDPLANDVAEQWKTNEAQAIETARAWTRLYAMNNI
MEKK2 mut-MEK5: MEK5 binding signal on mutant MEKK2 PB1, primary screen, biochemical, multiplex bead flow cytometry, Alexa488-MEK5. hit rate 0.35% among 290,000. AID 1530, 2009. Alexa488-MEK5 binding to MEKK2 mutant. percent response, % at 10 µM; in the data active = percent response above about 24%, passing the limit was not always enough
MEKK2 WT-MEK5: modulators of MEK5 binding to wildtype MEKK2, primary screen, biochemical, multiplex bead flow cytometry, Alexa488-MEK5; binding response (% of control), % at 10 µM; AID 1531, 2009; Alexa488-MEK5 binding to MEKK2 WT; actives lie on both sides; hit rate 1.1% among 290,000; in the data active = binding response below about 67% or above about 130%
Apaf1 inhib: inhibitors of human Apaf-1 apoptosome, primary screen, biochemical, DEVD-Rh110 fluorescence, uHTS; Apoptotic protease-activating factor 1 (Homo sapiens), O14727; inhibition, % at 20 µM; hit rate 0.71% among 330,000; reconstituted apoptosome caspase-3 activity; active = inhibition of at least 40% at 20 µM;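 note: plate controls were DMSO wells for no effect and DEVD-CHO caspase inhibitor wells for full effect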
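Material: reconstituted apoptosome with Apaf-1, cytochrome c, caspase-9, procaspase-3, dATP. Technique: Rh110 fluorescence intensity. Buffer or medium: pH 7.5 Hepes buffer with CHAPS, BSA, DTT. Times: 30 min plus 50 min, RT.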
UCH37 inh: inhibitors of human UCH37 deubiquitinase, primary screen, biochemical, Ub-AMC cleavage, fluorescence; purified proteasome/UCH37; inhibition, % (test concentration not listed); hit rate 0.33% among 330,000;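 active = mean inhibition over replicate wells above about 20%, limit read from the data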;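 note: 0% = compound-free wells with enzyme and 100% = wells lacking proteasome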
Target sequence (Q9Y5K5 whole entry, looked up): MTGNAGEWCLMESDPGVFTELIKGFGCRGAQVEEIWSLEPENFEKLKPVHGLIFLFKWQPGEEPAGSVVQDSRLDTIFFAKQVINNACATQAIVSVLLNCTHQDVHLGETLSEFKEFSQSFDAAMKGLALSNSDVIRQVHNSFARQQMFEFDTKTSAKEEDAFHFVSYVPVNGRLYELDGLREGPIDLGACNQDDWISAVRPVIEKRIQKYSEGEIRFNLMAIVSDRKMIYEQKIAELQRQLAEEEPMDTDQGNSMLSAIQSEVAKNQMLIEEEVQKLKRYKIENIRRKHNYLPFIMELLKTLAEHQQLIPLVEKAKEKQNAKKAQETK
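Signal – fluorescence, ex 355 nm, em 460 nm · System – Proteasome-bound UCH37 · Input – 0.15 nM proteasome as dispensed · Timing – 30 min preincubation with enzyme, 25 min cleavage at room temperature · Read-out basis – percent inhibition of cleavage signal versus uninhibited and no-proteasome wells · Medium – Tris-HCl pH 7.4 with ATP-MgCl2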
MEKK3 PB1 HTS: modulators of MEKK3-MEK5 PB1 binding, primary screen, biochemical, wildtype MEKK3, multiplex bead flow cytometry, Alexa488-MEK5 | bead-based flow cytometry, Alexa488-MEK5 binding to MEKK3; actives lie on both sides; 0 = blocked by unlabeled MEK5, 100 = vehicle | AID 1529, 2009 | hit rate 1.4% among 290,000 | binding response (% of control), % at 10 µM | Mitogen-activated protein kinase kinase kinase 3 (Homo sapiens), Q99759;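 active = binding response more than 3 SD above or below the average of its plate-row segment, actives on both sides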;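 note: Alexa488 bead fluorescence after subtracting the streptavidin-only scavenger bead signal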
MEKK2wt confirm: modulators of MEK5 binding to wildtype MEKK2, confirmation, biochemical, single concentration, multiplex bead flow cytometry; binding response (% of control), % at 10 µM; Alexa488-MEK5 binding to MEKK2 WT; actives lie on both sides; AID 1892, 2009; shares compounds with MEKK3 PB1 HTS; hit rate 2.4% among 5,900; in the data active = binding response below about 16% or above about 210%; inactive = in between
MEKK2mut-MEK5: mutant MEKK2 PB1-MEK5 binding signal retest – biochemical, single concentration, multiplex bead flow cytometry, confirmation; hit rate 2% among 5,900; AID 1893, 2009; Alexa488-MEK5 binding to MEKK2 mutant; percent response, % at 10 µM; shares compounds with MEKK3 PB1 HTS; in the data active = percent response mostly above about 71%, no sharp cut-off; inactive = mostly below about 38%;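 note: higher means compound restores mutant binding toward wildtype level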
MEKK3-MEK5 inh: MEKK3 wild-type PB1 binding to MEK5, inhibitors, confirmation, biochemical, bead multiplex flow cytometry, single concentration, wildtype; shares compounds with MEKK3 PB1 HTS; Alexa488-MEK5 binding to MEKK3; hits give low values; binding response (% of control), % at 10 µM; hit rate 1.8% among 5,900;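 active = binding response below 72% of control, or above a set upper limit, though filed actives all read lower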;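 note: 100% = DMSO only wells and 0% = binding blocked by excess unlabeled MEK5; lower values mean stronger disruption of MEK5 binding to MEKK3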
An asterisk follows results filed as active; i = inactive; u = inconclusive; x = no result given; [ ] = dose if it differs, or a comment. Hits are enriched below; roughly 3% of the tested compounds scored in any of these assays.

SMILES	UBC13 polyUb	MEKK2 mut-MEK5	MEKK2 WT-MEK5	Apaf1 inhib	UCH37 inh	MEKK3 PB1 HTS	MEKK2wt confirm	MEKK2mut-MEK5	MEKK3-MEK5 inh
CC(C)n1c(SCC(=O)Nc2ccc3c(c2)OCO3)nc2c1c(=O)n(C)c(=O)n2C	9.1	-4.0	93.0	-13.8	4.1	94.0	x	x	x
O=C(NCc1ccccc1)C(c1ccco1)N(C(=O)c1cnccn1)c1ccc(F)cc1 (stereo not given)	-20.9	x	x	2.7	x	x	x	x	x
O=c1[nH]c2ccc(Cl)cc2c(=O)n1Cc1ccco1	21.8	7.0	103.0	12.1	0.3	104.0	x	x	x
Cc1ccc(/C=C/C(=O)NC2=NCCS2)cc1	-7.7	34.0	144.0*	16.5	x	104.0	126.0	13.0	106.0
COc1cc(S(=O)(=O)n2ccc(C)n2)ccc1Cl	1.3	2.0	102.0	-7.7	x	104.0	x	x	x
CCOc1ccc(NC(=O)CC2C(=O)N(c3ccccc3)C(=S)N2Cc2ccccn2)cc1 (stereo not given)	6.4	-18.0	1.0*[inhibitor]	-44.0	6.1	1.0*[inhibitor]	107.0	3.0	101.0
Cc1ccc(N(C(=O)CS(=O)CC(=O)Nc2ccc(F)cc2)C(C(=O)NC2CCCCC2)c2ccco2)cc1 (stereo not given)	-10.2	0.0	105.0	24.9	3.3	132.0*	99.0	7.0	102.0
Cc1ccc(S(=O)(=O)N2CCCCC2CCNC(=O)C(=O)NCc2ccccc2C)cc1 (stereo not given)	-1.5	x	x	23.8	4.8	x	x	x	x
CC(NC(=O)Cc1ccccc1)c1ccccc1 (stereo not given)	2.7	7.0	99.0	-0.7	2.7	99.0	x	x	x
COc1ccc(N2CCN(CCCNC(=O)CN3CCN(Cc4ccccc4C)C3=O)CC2)cc1	9.7	14.0	143.0*	1.9	0.3	105.0	171.0	42.0	103.0
O=C1CSC(=NN=Cc2ccco2)N1Cc1ccc(F)cc1	x	x	x	x	4.0	x	x	x	x
O=C(C[n+]1ccc(-c2cc(C(=O)Nc3cccc(C(F)(F)F)c3)c3ccccc3n2)cc1)c1cccc([N+](=O)[O-])c1	-89.4	46.0	158.0*	9.6	8.8	94.0	176.0	99.0*	95.0
COc1cc(C(C(=O)NC(C)(C)C)N(Cc2ccc3c(c2)OCO3)C(=O)c2cnccn2)cc(OC)c1OC (stereo not given)	-4.6	-14.0	58.0	-2.2	6.1	40.0*[inhibitor]	101.0	-2.0	100.0
c1cc2c3c(cccc3c1)NC1(CCCCC1)N2	-21.4	3.0	104.0	21.8	-238.2	102.0	x	x	x
Cc1c(N2C(=O)CSC2=NN=Cc2ccc(Br)cc2)c(=O)n(-c2ccccc2)n1C	x	x	x	x	-2.2	x	x	x	x
COc1ccc(-c2nc3ccccc3nc2-c2ccc(OC)c(OC)c2)cc1OC	13.6	5.0	106.0	12.3	-69.8	107.0	x	x	x
O=C(O)C1Cc2[nH]cnc2C(c2ccccc2O)N1 (stereo not given)	-7.9	-1.0	92.0	7.0	x	60.0*[inhibitor]	96.0	-2.0	96.0
CC12CC3(C)CC(C)(C1)CC(C(=O)Nc1nn[nH]n1)(C2)C3	-5.1	-14.0	87.0	10.9	-0.1	81.0*[inhibitor]	91.0	-4.0	99.0
CCNC(=S)N1CCN(c2nc(CC)nc3sc4c(c23)CCCC4)CC1	8.6	11.0	104.0	14.0	5.1	102.0	x	x	x
COc1ccc(-c2cc3ccccc3n2CC(O)CN2CCC(C)CC2)cc1 (stereo not given)	8.1	16.0	149.0*	33.9	-0.7	99.0	152.0	34.0	107.0
CCOC(=O)c1ccc(S(=O)(=O)N2CCC(C(=O)OCC)CC2)cc1	-4.6	-4.0	97.0	-13.2	3.0	94.0	x	x	x
COCCn1c(SCC(=O)Nc2ccccc2)nc2c(oc3ccccc32)c1=O	3.8	-46.0	7.0*[inhibitor]	-22.1	0.3	4.0*[inhibitor]	107.0	-3.0	106.0
CC(=O)NCc1ccc(S(=O)(=O)N/N=C/c2ccccc2)cc1	-5.1	-1.0	101.0	-0.1	x	106.0	x	x	x
COC(=O)c1c(NC(=O)c2nc3nc(C)cc(C(F)F)n3n2)sc2c1CCC2	4.9	7.0	102.0	8.7	-1.3	108.0	x	x	x
CCCNC(=O)Cc1c(C)oc2ccccc12	0.1	32.0	119.0	-10.3	-0.9	130.0*	99.0	-5.0	99.0
SMILES	UBC13 polyUb	MEKK2 mut-MEK5	MEKK2 WT-MEK5	Apaf1 inhib	UCH37 inh	MEKK3 PB1 HTS	MEKK2wt confirm	MEKK2mut-MEK5	MEKK3-MEK5 inh
Cc1c(CCOC(=O)C23CC4CC(CC(C4)C2)C3)sc[n+]1Cc1ccccc1	14.0	2.0	112.0	1.0	0.2	102.0	x	x	x
CCC(C(=O)NCC1CCCO1)n1nc(C)c2sc3ccccc3c2c1=O (stereo not given)	3.2	2.0	97.0	6.0	-0.9	98.0	x	x	x
CCN(CC)S(=O)(=O)c1ccc(NC(=O)c2cccc3c2C(=O)N(CCOC)C3)cc1	8.3	0.0	108.0	16.5	-64.9	132.0*	102.0	-5.0	101.0
c1ccc(CN2CCN(c3nc(NCc4ccco4)c4ccccc4n3)CC2)cc1	22.4	29.0	168.0*	12.9	-39.6	112.0	167.0	46.0	111.0
C=CCSc1nc2c(c(=O)[nH]1)C(c1ccccc1)C(C#N)=C(N)O2 (stereo not given)	7.8	30.0	108.0	-4.4	5.9	132.0*	98.0	-5.0	97.0
O=C(CN1C(=O)NC(c2ccccc2)(c2ccccc2)C1=O)N1CCN(c2ccc(F)cc2)CC1	5.2	x	x	15.2	1.6	x	x	x	x
O=C(NC1(C(F)(F)F)N=C(c2ccccc2)NC1=O)c1ccccc1F (stereo not given)	4.4	0.0	106.0	-1.0	1.4	134.0*	109.0	12.0	105.0
Cc1cc(C)n(-c2nc(SCCN(C)C)c3c4c(sc3n2)CCCC4)n1	30.1	49.0*	211.0*	5.5	-22.9	124.0*	152.0	28.0	98.0
O=c1[nH]c2ccccc2n2cnnc12	3.5	6.0	126.0	3.6	x	147.0*	100.0	6.0	105.0
CCN(C(=O)COC(=O)c1cc(-c2ccc3cc(OC)ccc3c2)nc2ccccc12)C1CCS(=O)(=O)C1 (stereo not given)	u	-2.0	95.0	-2.9	-336.2	98.0	x	x	x
